Activity calls are given as the source filed them. The calls are words filed in the database; no cut-off is given here.
Legend:
[1] = system: MIA; test: (§1) Growth inhibition of human MIA cells after 72 hrs by MTT assay; type: functional
Summary of the method: (§2)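 Cells kept in DMEM with 10% FBS, glutamine, penicillin/streptomycin at 37 °C, 5% CO2; plated in duplicate at 2500–4000 cells/well, dosed 24 h later during log growth. After 72 h drug exposure, MTT read at 540 nm. […] Assays in triplicate, standard error reported.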

[2] = system: MCF7; test: Growth inhibition of human MCF7 cells after 72 hrs by MTT assay; type: functional; settings: for GI50: MCF7, 72 h; summary of the method: as §2
[3] = system: BE(2)-C; test: (§3) Growth inhibition of human BE(2)-C cells after 72 hrs by MTT assay; type: functional; summary of the method: as §2
[4] = system: SJ-G2; test: (§4) Growth inhibition of human SJ-G2 cells after 72 hrs by MTT assay; type: functional; summary of the method: as §2
[5] = system: HT-29; test: Growth inhibition of human HT-29 cells after 72 hrs by MTT assay; type: functional; settings: for GI50: HT-29, 72 h; summary of the method: as §2
[6] = system: A2780; test: Growth inhibition of human A2780 cells after 72 hrs by MTT assay; type: functional; settings: for GI50: A2780, 72 h; summary of the method: as §2
[7] = system: SMA; test: (§5) Growth inhibition of mouse SMA cells after 72 hrs by MTT assay; type: functional; summary of the method: as §2
[8] = system: U-87MG ATCC; test: (§6) Growth inhibition of human U87 cells after 72 hrs by MTT assay; type: functional; summary of the method: as §2
[9] = system: DU-145; test: Growth inhibition of human DU145 cells after 72 hrs by MTT assay; type: functional; settings: for GI50: DU-145, 72 h; summary of the method: as §2
[10] = system: A-431; test: Growth inhibition of human A431 cells after 72 hrs by MTT assay; type: functional; settings: for GI50: A-431, 72 h; summary of the method: as §2
[11] = system: NCI-H460; test: (§7) Growth inhibition of human H460 cells after 72 hrs by MTT assay; type: functional; summary of the method: as §2
[12] = as §1; type: functional; summary of the method: as §2
[13] = as §3; type: functional; summary of the method: as §2
[14] = as §4; type: functional; settings: SJ-G2, 72 h; summary of the method: as §2
[15] = as §5; type: functional; summary of the method: as §2
[16] = as §6; type: functional, U-87MG ATCC; settings: U-87 MG; summary of the method: as §2
[17] = as §7; type: functional; settings: NCI-H460, 72 h; summary of the method: as §2
[18] = system: P338; test: Growth inhibition of mouse […] cells; type: functional, cell-based

Compound	growth inhibition (GI) [1]	growth inhibition (GI) [2]	growth inhibition (GI) [3]	growth inhibition (GI) [4]	growth inhibition (GI) [5]	growth inhibition (GI) [6]	growth inhibition (GI) [7]	growth inhibition (GI) [8]	growth inhibition (GI) [9]	growth inhibition (GI) [10]	growth inhibition (GI) [11]	GI50 [12] [µM]	GI50 [2] [µM]	GI50 [13] [µM]	GI50 [14] [µM]	GI50 [5] [µM]	GI50 [6] [µM]	GI50 [15] [µM]	GI50 [16] [µM]	GI50 [9] [µM]	also measured
CCCCc1cc2c(C)cc3c(c2oc1=O)C(=O)c1c(OC(C)C)cccc1C3=O	Active	Active	Active	Active	Active	Active	Active	Active	Active	Active	Active	–	–	–	–	–	–	–	–	–	–
Cc1cc2c(c3oc(C(=O)c4ccccc4)cc13)C(=O)c1c(O)cccc1C2=O	Active	Active	Active	–	Active	Active	Active	Active	–	Active	Active	–	–	–	–	–	–	–	–	–	–
Cc1cc2c(c3oc(=O)c(CCCC#N)cc13)C(=O)c1c(OC(C)C)cccc1C2=O	Active	Active	Active	Active	Active	Active	Active	Active	Active	Active	Active	–	–	–	–	–	–	–	–	–	–
Cc1cc2c(c3oc(-c4ccccc4)cc13)C(=O)c1c(O)cccc1C2=O	Active	Active	Active	–	Active	Active	Active	Active	–	Active	Active	–	–	–	–	–	–	–	–	–	–
CCCc1cc2c(C)cc3c(c2o1)C(=O)c1c(OC(C)C)cccc1C3=O	Active	Active	Active	Active	Active	Active	Active	Active	Active	Active	Active	–	–	–	–	–	–	–	–	–	–
Cc1cc2c(c3oc(-c4ccccc4)cc(=O)c13)C(=O)c1c(O)cccc1C2=O	Active	Active	Active	–	Active	Active	Active	Active	Active	Active	Active	–	–	–	–	–	–	–	–	–	–
CCCCCCc1cc(=O)c2c(C)cc3c(c2o1)C(=O)c1c(O)cccc1C3=O	Active	Active	Active	Active	Active	Active	–	Active	Active	Active	Active	–	–	–	–	–	–	–	–	–	–
CCC(C)(OCc1ccccc1)c1cc2c(C)cc3c(c2oc1=O)C(=O)c1c(OC(C)C)cccc1C3=O (stereo not drawn)	Active	Active	Active	Active	Active	Active	Active	Active	Active	Active	Active	–	–	–	–	–	–	–	–	–	–
Cc1cc2c(c3oc(-c4ccccc4)cc13)C(=O)c1c(OC(C)C)cccc1C2=O	Active	Active	Active	–	Active	Active	Active	Active	–	Active	Active	–	–	–	–	–	–	–	–	–	–
CCCc1cc2c(C)cc3c(c2oc1=O)C(=O)c1c(OC(C)C)cccc1C3=O	Active	Active	Active	Active	Active	Active	Active	Active	Active	Active	Active	–	–	–	–	–	–	–	–	–	–
CCCCCCc1cc2c(C)cc3c(c2oc1=O)C(=O)c1c(O)cccc1C3=O	Active	Active	Active	Active	Active	Active	Active	Active	Active	Active	Active	–	–	–	–	–	–	–	–	–	–
CCCCCCc1cc2c(C)cc3c(c2oc1=O)C(=O)c1c(OC(C)C)cccc1C3=O	Active	Active	Active	Active	Active	Active	–	Active	Active	Active	Active	–	–	–	–	–	–	–	–	–	–
Cc1cc2c(c3oc(C4(C)CO4)cc(=O)c13)C(=O)c1c(O)cccc1C2=O (racemic)	–	–	–	–	–	–	–	–	–	–	–	0.9	1.3	0.17	0.8	2	0.29	0.16	0.99	0.84	GI50 [10]: 0.95 µM; GI50 [17]: 2.1 µM; IC50 [18]: 0.001 µM
Cc1cc2c(c3oc(CCCCl)cc13)C(=O)c1c(OC(C)C)cccc1C2=O	–	–	–	–	–	–	–	–	–	–	–	34	13	43	25	18	11	22	18	25	GI50 [10]: 23 µM; GI50 [17]: 27 µM
Cc1cc2c(c3oc(=O)c([Si](C)(C)C)cc13)C(=O)c1c(OC(C)C)cccc1C2=O	–	–	–	–	–	–	–	–	–	–	–	11	13	28	14	11	13	11	19	27	GI50 [10]: 19 µM; GI50 [17]: 21 µM
C=C(C)c1cc(=O)c2c(C)cc3c(c2o1)C(=O)c1c(O)cccc1C3=O	–	–	–	–	–	–	–	–	–	–	–	2	1.4	5.9	4.7	1.6	1.6	1.7	3.4	1.5	GI50 [10]: 1.8 µM; GI50 [17]: 3.9 µM
CCC(C)(OCc1ccccc1)c1cc2c(C)cc3c(c2oc1=O)C(=O)c1c(O)cccc1C3=O (stereo not drawn)	–	–	–	–	–	–	–	–	–	–	–	3.9	5.3	6.7	3.9	5.6	7	6.1	14	8.8	GI50 [10]: 4 µM; GI50 [17]: 5.1 µM
CCCc1cc(=O)c2c(C)cc3c(c2o1)C(=O)c1c(OC)cccc1C3=O	–	–	–	–	–	–	–	–	–	–	–	7.1	6.4	6.1	5.3	5.5	6.4	6	6.4	5.3	GI50 [10]: 6.6 µM; GI50 [17]: 5.3 µM
CC(=O)c1cc2c(C)cc3c(c2o1)C(=O)c1c(O)cccc1C3=O	–	–	–	–	–	–	–	–	–	–	–	9.5	2.1	2.9	1.8	4.7	2	1.5	5.5	2	GI50 [10]: 4.8 µM; GI50 [17]: 9.6 µM
CCCCCCc1cc2c(C)cc3c(c2o1)C(=O)c1c(OC(C)C)cccc1C3=O	Active	Active	Active	Active	Active	Active	Active	Active	Active	Active	Active	–	–	–	–	–	–	–	–	–	–
Cc1cc2c(c3oc(=O)c(-c4ccccc4)cc13)C(=O)c1c(OC(C)C)cccc1C2=O	Active	Active	Active	Active	Active	Active	Active	Active	Active	Active	Active	–	–	–	–	–	–	–	–	–	–
